{"source": "paper PMC7008087", "about": "(Biochimica et biophysica acta. Molecular cell research, 2019)", "key": {"H441 and Calu-3 cells": {"test_system": "H441 and Calu-3 cells", "assay": "Cell-proliferation, H441 and Calu-3 reported together", "assay_type": "cell-based, human", "conditions": "for effect on Bn-stimulated increase in cell-proliferation: H441 and Calu-3 cells, Bn 1 μM, 24 hr, CCK-8 and MTS"}, "Akt": {"test_system": "Akt", "assay": "Akt phosphorylation", "assay_type": "cell-based, human"}, "p44/42": {"test_system": "p44/42", "assay": "p44/42 MAPK phosphorylation", "assay_type": "cell-based, human"}, "EGFR, HER2, and HER3": {"test_system": "EGFR, HER2, and HER3", "assay": "EGFR, HER2 and HER3 phosphorylation reported together", "assay_type": "cell-based, human", "how_it_was_run": "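Time course: serum-starved (overnight) H441, H2087 or Calu-3 cells were stimulated with Bn 100 nM or NRG-1 100 ng/mL for 3-60 min. Cells were lysed in RIPA and blotted for phospho-EGFR (Tyr1068), HER2 (Tyr1248) and HER3 (Tyr1289) using primary antibodies at 1:1000 overnight at 4 °C. Tubulin served as loading control, and background-subtracted densitometry was expressed as % of basal.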"}, "HER3": {"biological_target": "HER3 (Homo sapiens, UniProt P21860)", "assay": "HER3 phosphorylation", "assay_type": "cell-based", "conditions": "for EC50, HER3 phosphorylation: mean ± SEM of three independent experiments", "how_it_was_run": "(§1)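 H441 or H2087 cells at 80% confluence were serum-starved overnight, then given Bn (0.1-100 nM) or NRG-1 (0.1-100 ng/mL) for 3 min. Cells were lysed in RIPA buffer (pH 7.6) and protein was measured by BCA. Lysates were run on a 4–20% gel and blotted for phospho-EGFR Tyr1068, HER2 Tyr1248 and HER3 Tyr1289, with tubulin as loading control. Bands were read by densitometry as % basal; mean ± SEM, ≥3 experiments.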"}, "HER3/EGFR": {"test_system": "HER3/EGFR", "assay": "HER3/EGFR heterodimerization", "assay_type": "cell-based, human", "conditions": "H441 and Calu-3 cells; 100 nM Bn or 100 ng/mL NRG-1", "how_it_was_run": "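Serum-starved (overnight) 80%-confluent cells treated with test peptide (100 nM) or reference ligand (100 ng/mL); lysed in RIPA (pH 7.6), sonicated, cleared. 800 μg protein with anti-HER3 antibody, 1 hr at 4 °C, then protein A/G agarose overnight at 4 °C; five RIPA washes. Immunoblotted for partner receptors by chemiluminescence; background-subtracted densitometry as ratio to untreated control; whole-extract tubulin as loading control.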"}, "HER3/HER2": {"test_system": "HER3/HER2", "assay": "HER3/HER2 heterodimerization", "assay_type": "cell-based, human", "conditions": "H441 and Calu-3 cells; 100 nM Bn or 100 ng/mL NRG-1", "how_it_was_run": "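Serum-starved H441 and Calu-3 cells received no addition, 100 nM Bn or 100 ng/mL NRG-1. RIPA lysate (800 μg protein) was incubated with anti-HER3 antibody for 1 hr at 4 °C, then with protein A/G agarose overnight at 4 °C. Beads were washed five times in RIPA and boiled in Laemmli buffer. Partners were detected by Western blot, with tubulin from whole-cell extract as loading control; values are given as ratio to control.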"}, "EGFR": {"test_system": "EGFR", "assay": "EGFR phosphorylation", "assay_type": "cell-based, human", "conditions": "for EC50, EGFR phosphorylation: mean ± SEM of three independent experiments", "how_it_was_run": "as §1"}, "HER2": {"test_system": "HER2", "assay": "HER2 phosphorylation", "assay_type": "cell-based, human", "conditions": "for EC50, HER2 phosphorylation: mean ± SEM of three independent experiments", "how_it_was_run": "as §1"}, "[1]": {"conditions": "Wortmannin 1 μM or LY294002 10 μM"}, "[2]": {"conditions": "Calu-3 cells, Bn 100 nM or NRG-1 100 ng/mL"}, "[3]": {"conditions": "H441 cells, dose-response, 3 min, Bn 100 nM maximal, NRG-1 0.1-100 ng/mL"}, "[4]": {"conditions": "H2087 cells, 100 nM Bn or 100 ng/mL NRG-1, 3 min"}, "[5]": {"conditions": "H441 cells, NRG-1 0.1-100 ng/mL, 3 min"}}}
{"molecule": "O=c1cc(N2CCOCC2)oc2c(-c3ccccc3)cccc12", "note": "[LY294002]", "values": [{"measurement": "effect on Bn-stimulated increase in cell-proliferation", "setting": "H441 and Calu-3 cells; [1]", "result": "no significant effect"}]}
{"molecule": "COc1cc2ncnc(Nc3ccc(F)c(Cl)c3)c2cc1OCCCN1CCOCC1", "note": "[gefitinib]", "values": [{"measurement": "effect on Bn-induced increment of Akt phosphorylation", "setting": "Akt", "result": "no significant inhibitory effect"}, {"measurement": "activity at 10 µg/mL", "setting": "Akt; Homo sapiens, NCI-H441, read-out: basal phosphorylation of Akt (% of control)", "result": 79, "unit": "%"}, {"measurement": "effect on Bn-stimulated phosphorylation of p44/42", "setting": "p44/42; H441 cells, gefitinib 10 μg/mL or EGFR knockdown, Bn 100 nM, 15 min", "result": "did not affect"}, {"measurement": "activity at 10 µg/mL", "setting": "p44/42; Homo sapiens, NCI-H441, read-out: basal phosphorylation of p44/42 (% of control)", "result": 75, "unit": "%"}, {"measurement": "effect on Bn-stimulated increase in cell-proliferation", "setting": "H441 and Calu-3 cells; gefitinib 10 μg/mL", "result": "no effect"}, {"measurement": "activity at 10 µg/mL", "setting": "H441 and Calu-3 cells; Homo sapiens, 24 h, read-out: basal stimulation (% of control)", "result": "36 to 45", "unit": "%"}]}
{"molecule": "neuregulin-1 [NRG-1]", "values": [{"measurement": "stimulation time of maximum EGFR, HER2 and HER3 phosphorylation", "setting": "EGFR, HER2, and HER3; [2]", "result": "30 to 60", "unit": "min"}, {"measurement": "maximal stimulation compared with Bn", "setting": "EGFR, HER2, and HER3; H441, H2087 and Calu-3 cells, Bn 100 nM, NRG-1 100 ng/mL", "result": "greater than that seen with Bn"}, {"measurement": "time of maximum phosphorylation of EGFR, HER2, and HER3", "setting": "EGFR, HER2, and HER3; H441 cells, Bn 100 nM or NRG-1 100 ng/mL", "result": 3, "unit": "min"}, {"measurement": "time of maximum phosphorylation of Akt", "setting": "Akt; H441, H2087 and Calu-3 cells, NRG-1 100 ng/mL", "result": 60, "unit": "min"}, {"measurement": "phosphorylation of HER3 maintained at 60 minutes (fold increase)", "setting": "HER3; H441 cells, NRG-1 100 ng/mL, 60 minutes, p < 0.05 vs. control", "result": 20, "unit": "fold"}, {"measurement": "maximal HER3 phosphorylation (fold increase)", "setting": "HER3; [3]", "result": 44, "unit": "fold"}, {"measurement": "HER3 phosphorylation (fold increase)", "setting": "HER3; [4]", "result": 21, "unit": "fold"}, {"measurement": "duration of HER3 phosphorylation", "setting": "HER3; H2087 cells, NRG-1 100 ng/mL", "result": "prolonged phosphorylation"}, {"measurement": "HER3/EGFR heterodimerization", "setting": "HER3/EGFR", "result": "induced HER3/EGFR"}, {"measurement": "HER3/HER2 heterodimerization", "setting": "HER3/HER2", "result": "HER3/HER2 heterodimerization in both cell-lines"}, {"measurement": "EC50, EGFR phosphorylation", "setting": "EGFR; [5]", "result": "4.9 ± 0.9", "unit": "ng/mL"}, {"measurement": "maximum EGFR phosphorylation (fold increase)", "setting": "EGFR; [4]", "result": 5.2, "unit": "fold"}, {"measurement": "EC50, EGFR phosphorylation", "setting": "EGFR; H2087 cells, NRG-1, 3 min", "result": "9.7 ± 1.3", "unit": "ng/mL"}, {"measurement": "phosphorylation of p44/42 at 60 minutes", "setting": "p44/42; [2]", "result": "still present"}, {"measurement": "stimulation time of maximum phosphorylation of p44/42", "setting": "p44/42; H441, H2087 and Calu-3 cells, Bn 100 nM or NRG-1 100 ng/mL", "result": 15, "unit": "min"}, {"measurement": "phosphorylation of p44/42 at 60 minutes", "setting": "p44/42; H441 and H2087 cells, Bn 100 nM or NRG-1 100 ng/mL", "result": "not maintained at 60 minutes"}, {"measurement": "EC50, HER2 phosphorylation", "setting": "HER2; [5]", "result": "16.3 ± 3.4", "unit": "ng/mL"}, {"measurement": "maximal HER2 phosphorylation (fold increase)", "setting": "HER2; [3]", "result": 34, "unit": "fold"}, {"measurement": "HER2 phosphorylation (fold increase)", "setting": "HER2; [4]", "result": 22, "unit": "fold"}, {"measurement": "duration of HER2 phosphorylation", "setting": "HER2; H2087 cells, NRG-1 100 ng/mL", "result": "prolonged phosphorylation"}, {"measurement": "EC50, HER2 phosphorylation", "setting": "HER2; H2087 cells, NRG-1, 3 min", "result": "7.8 ± 2.0", "unit": "ng/mL"}]}
{"molecule": "COC[C@H]1OC(=O)c2coc3c2[C@@]1(C)C1=C(C3=O)[C@@H]2CCC(=O)[C@@]2(C)C[C@H]1OC(C)=O", "note": "[Wortmannin, wortmannin]", "values": [{"measurement": "effect on Bn-stimulated increase in cell-proliferation", "setting": "H441 and Calu-3 cells; [1]", "result": "no significant effect"}]}
{"molecule": "neuregulin-1 (protein, the alternative R&D product is the beta1 ECD (2-246)) TSHLVKCAEKEKTFCVNGGECFMVKDLSNPSRYLCKCPNEFTGDRCQNYVMASFYKHLGIEFMEAEELYQK", "values": [{"measurement": "EC50, HER3 phosphorylation", "setting": "HER3; [5]", "result": "14.3 ± 1.7", "unit": "ng/mL"}, {"measurement": "EC50, HER3 phosphorylation", "setting": "HER3; H2087 cells, NRG-1, 3 min", "result": "8.1 ± 1.7", "unit": "ng/mL"}]}
